Calls of active or inactive are those of the source. The calls are words filed in the database; no cut-off is given here.
What was measured:
[1] = Cytotoxicity against HFF cells assessed as reduction in cell viability measured after 72 hrs by MTS assay; type: toxicity, cell-based; settings: human
In short: (§1)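 MTS viability assay run in triplicate wells. Serial dilutions in DMSO were given, with DMSO as negative control and doxorubicin as positive control, and incubated 72 h. MTS reagent was added for 2 h and absorbance read at 490 nm. % cytotoxicity = (A_medium − A_treatment)/A_medium × 100. EC50 ± SD was taken from dose-response curves of at least three independent experiments.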

[2] = biological target: T1, Bromodomain-containing protein 3 (Homo sapiens, UniProt Q15059); assay: Inhibition of BRD3-BD2 (unknown origin) by fluorescence polarization assay
In short: (§2)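 FP competition assay using the fluorescein-labeled PCC conjugate (4 nM) as tracer. Recombinant His-tagged BRD bromodomain (20–400 nM) in 50 mM HEPES pH 7.4, 150 mM NaCl, 0.5 mM TCEP, 0.05% Tween-20. DMSO-matched serial dilutions were added and the plate incubated. Read at ex 485/em 535 nm, with G-factor zeroed on tracer alone. Triplicate data were curve-fitted, error SEM.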
Target sequence in this assay (Q15059 whole entry): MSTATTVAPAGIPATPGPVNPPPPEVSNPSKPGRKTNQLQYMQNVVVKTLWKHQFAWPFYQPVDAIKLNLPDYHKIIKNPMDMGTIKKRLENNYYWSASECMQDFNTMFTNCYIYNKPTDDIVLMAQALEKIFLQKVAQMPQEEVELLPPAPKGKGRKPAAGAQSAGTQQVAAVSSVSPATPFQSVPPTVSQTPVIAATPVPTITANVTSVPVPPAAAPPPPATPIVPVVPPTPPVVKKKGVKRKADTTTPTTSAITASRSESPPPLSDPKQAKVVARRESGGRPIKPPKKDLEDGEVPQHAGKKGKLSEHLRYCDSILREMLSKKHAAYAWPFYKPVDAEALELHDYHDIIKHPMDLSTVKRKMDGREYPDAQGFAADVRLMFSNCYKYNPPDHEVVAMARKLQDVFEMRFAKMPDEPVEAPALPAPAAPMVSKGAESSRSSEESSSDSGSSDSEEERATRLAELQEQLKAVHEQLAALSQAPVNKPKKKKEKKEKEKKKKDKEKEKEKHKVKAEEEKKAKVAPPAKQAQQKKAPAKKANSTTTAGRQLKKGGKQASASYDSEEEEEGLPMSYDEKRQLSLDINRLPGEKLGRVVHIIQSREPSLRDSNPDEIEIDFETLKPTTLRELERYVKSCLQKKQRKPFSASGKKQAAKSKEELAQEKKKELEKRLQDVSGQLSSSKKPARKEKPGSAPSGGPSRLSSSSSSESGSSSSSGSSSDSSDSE

[3] = biological target: T2, Bromodomain-containing protein 4 (Homo sapiens, UniProt O60885); assay: Inhibition of BRD4-BD1 (unknown origin) by fluorescence polarization assay; in short: as §2
[4] = tested on: PC-3; assay: Antiproliferative activity against androgen-insensitive human PC-3 cells assessed as reduction in cell viability measured after 72 hrs by MTS assay; type: functional, cell-based; settings: PC-3, 72 h; in short: as §1
[5] = biological target: T1, Bromodomain-containing protein 3; assay: Inhibition of BRD3-BD1 (unknown origin) by fluorescence polarization assay; in short: as §2
Target sequence in this assay (Q15059 whole entry): as above

[6] = biological target: T2, Bromodomain-containing protein 4; assay: Inhibition of BRD4-BD2 (unknown origin) by fluorescence polarization assay; in short: as §2
[7] = tested on: LNCaP; assay: Antiproliferative activity against androgen-sensitive human LNCaP cells assessed as reduction in cell viability measured after 72 hrs by MTS assay; type: functional, cell-based; in short: as §1
[8] = Cytotoxicity against human WI-38 cells assessed as reduction in cell viability measured after 72 hrs by MTS assay; type: toxicity, cell-based; in short: as §1
[9] = tested on: DU-145; assay: Antiproliferative activity against AR-negative human DU-145 cells assessed as reduction in cell viability measured after 72 hrs by MTS assay; settings: DU-145, 72 h
[10] = Antiproliferative activity against human Androgen-resistant 22Rv1 cells assessed as reduction in cell viability measured after 72 hrs by MTS assay; type: functional, cell-based; settings: 22Rv1, 72 h; in short: as §1
[11] = tested on: VCaP; assay: Downregulation of BRD2 mRNA levels in human VCaP cells at 25 to 2500 nM incubated for 24 hrs by qRT-PCR analysis; type: functional, cell-based; settings: dose 25-2500 nM
In short: (§3)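 VCaP cells grown to 50% confluence, then treated with compound or DMSO (Methods state 16 h, legend states 24 h). Total RNA isolated, cDNA made from 1 µg RNA, SYBR Green qPCR run in triplicate. Expression by ΔΔCt, normalised to GAPDH. Three independent experiments, SEM.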

[12] = tested on: VCaP; assay: Downregulation of AR […] expression in human VCaP cells at 25 to 2500 nM incubated for 24 hrs by qRT-PCR analysis; type: functional, cell-based; settings: dose 25-2500 nM; in short: as §3
[13] = tested on: VCaP; assay: Downregulation of PSA […] expression in human VCaP cells incubated for 24 hrs by qRT-PCR analysis; type: functional, cell-based; settings: dose 25-2500 nM; in short: as §3
[14] = tested on: VCaP; assay: Antiproliferative activity against AR-positive human VCaP cells assessed as reduction in cell viability measured after 72 hrs by MTS assay; type: functional, cell-based
In short: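 VCaP cells in 96-well plates, compound serially diluted in DMSO and run in triplicate wells for 72 h. MTS reagent added for 2 h, absorbance read at 490 nm. % cytotoxicity = (A_medium − A_treatment)/A_medium × 100. EC50 and SD taken from dose-response curves, at least three independent experiments.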

[15] = tested on: VCaP; assay: Downregulation of TMPRSS2 gene levels in human VCaP cells incubated for 24 hrs by qRT-PCR analysis; type: functional, cell-based; settings: dose 25-2500 nM; in short: as §3
[16] = tested on: VCaP; assay: Downregulation of BRD3 mRNA levels in human VCaP cells at 25 to 2500 nM incubated for 24 hrs by qRT-PCR analysis; type: functional, cell-based; settings: dose 25-2500 nM; in short: as §3
[17] = tested on: VCaP; assay: Downregulation of BRD4 mRNA levels in human VCaP cells at 25 to 2500 nM incubated for 24 hrs by qRT-PCR analysis; type: functional, cell-based; settings: dose 25-2500 nM; in short: as §3
[18] = tested on: VCaP; assay: Downregulation of ERG gene levels in human VCaP cells incubated for 24 hrs by qRT-PCR analysis; type: functional, cell-based; settings: dose 25-2500 nM; in short: as §3
[19] = biological target: T2, Bromodomain-containing protein 4; assay: Induction of BRD4 degradation in human PC-3 cells incubated for 16 hrs by immunoblotting analysis; type: cell-based
In short: (§4)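 MDA-MB-231 or PC-3 cells at 50% confluence in DMEM/10% FBS/pen-strep, treated 16 h with doses falling tenfold from 10 µM to 1 nM. RIPA lysates immunoblotted for BRD2, BRD3 and BRD4 with GAPDH as control. DC50 derived from band densitometry. SEM, n = 2.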

[20] = biological target: T1, Bromodomain-containing protein 3; assay: Induction of BRD3 degradation in human PC-3 cells incubated for 16 hrs by immunoblotting analysis; type: cell-based; in short: as §4
Target sequence in this assay (Q15059 2-726 limits assumed): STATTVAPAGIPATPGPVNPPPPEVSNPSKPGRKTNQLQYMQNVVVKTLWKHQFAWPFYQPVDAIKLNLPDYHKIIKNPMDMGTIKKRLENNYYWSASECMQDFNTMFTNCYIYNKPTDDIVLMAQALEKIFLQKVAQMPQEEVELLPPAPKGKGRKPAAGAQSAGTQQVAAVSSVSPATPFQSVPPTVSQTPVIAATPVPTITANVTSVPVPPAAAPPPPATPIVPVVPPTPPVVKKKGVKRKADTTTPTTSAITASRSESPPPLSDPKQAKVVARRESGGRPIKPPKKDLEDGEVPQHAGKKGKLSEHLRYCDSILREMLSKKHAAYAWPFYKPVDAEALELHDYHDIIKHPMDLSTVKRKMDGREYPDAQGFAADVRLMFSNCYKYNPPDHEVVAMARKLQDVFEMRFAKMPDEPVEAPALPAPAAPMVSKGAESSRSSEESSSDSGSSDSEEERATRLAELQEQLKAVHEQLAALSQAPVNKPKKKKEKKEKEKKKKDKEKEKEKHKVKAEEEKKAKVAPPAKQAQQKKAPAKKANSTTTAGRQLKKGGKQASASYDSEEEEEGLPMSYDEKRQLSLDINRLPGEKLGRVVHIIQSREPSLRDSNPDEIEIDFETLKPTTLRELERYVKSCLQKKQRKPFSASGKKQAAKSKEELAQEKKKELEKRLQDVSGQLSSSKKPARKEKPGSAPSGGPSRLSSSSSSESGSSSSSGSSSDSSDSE

Row | SMILES | EC50 at 72 h [1] [nM] | IC50 [2] [nM] | IC50 [3] [nM] | EC50 [4] [nM] | IC50 [5] [nM] | IC50 [6] [nM] | EC50 [7] [nM] | EC50 at 72 h [8] [nM] | EC50 [9] [nM] | EC50 [10] [nM] | Activity [11] | Activity [12] | Activity [13] | EC50 [14] [nM] | Activity [15] | Activity [16] | Activity [17] | Activity [18] | Activity [19] | Activity [20]
1 | CC1=C(CO)C(=O)O[C@@H]([C@@H](C)[C@H]2CC[C@H]3[C@@H]4C[C@H]5O[C@]56[C@@H](O)C=CC(=O)[C@]6(C)[C@H]4CC[C@]23C)C1 [WITHAFERIN A] | > 6800 | > 20000 | > 20000 | 410 | > 20000 | > 20000 | 870 | – | – | – | – | – | – | – | – | – | – | – | – | –
2 | CC(=O)OC[C@]12CC[C@H]3[C@@H](C[C@H]4O[C@]45CC=CC(=O)[C@]35C)[C@]1(O)[C@@H](OC(C)=O)C[C@@]2(O)[C@@](C)(O)[C@H]1CC(C)=C(C)C(=O)O1 | – | 6000 | 47.6 | 180 | 210 | 14800 | 1200 | > 5000 | – | – | – | – | – | – | – | – | – | – | – | –
3 | CC(=O)OC[C@]12CC[C@H]3[C@@H](C[C@H]4O[C@]45CC=CC(=O)[C@]35C)[C@]1(O)CC[C@@]2(O)[C@@](C)(O)[C@H]1C[C@@H](C)[C@@H](C)C(=O)O1 | > 2000 | > 20000 | > 20000 | 844 | > 20000 | > 20000 | 1060 | – | > 2000 | 1490 | – | – | – | – | – | – | – | – | – | –
4 | CC(=O)OC[C@]12CC[C@H]3[C@@H](C[C@@H]4O[C@@]45CC=CC(=O)[C@]35C)[C@]1(O)CC[C@@]2(O)[C@@](C)(O)[C@H]1CC(C)=C(C)C(=O)O1 | > 12000 | 4260 | 31.2 | 1200 | 89.7 | 10800 | 320 | – | – | – | – | – | – | – | – | – | – | – | – | –
5 | Cc1sc2c(c1C)C(c1ccc(Cl)cc1)=N[C@@H](CC(=O)OC(C)(C)C)c1nnc(C)n1-2 | > 2000 | – | – | > 2000 | – | – | 162 | – | > 2000 | 230 | inactive | inactive | Dose-Dependent Effect | 160 | Active | inactive | inactive | Active | – | –
6 | CC1=C(CO)C[C@H]([C@](C)(O)[C@]2(O)CC[C@@]3(O)[C@@H]4C[C@H]5O[C@]56CC=CC(=O)[C@]6(C)[C@H]4CC[C@]23C)OC1=O | – | > 20000 | 281 | 2900 | 736 | > 20000 | 2780 | > 5000 | > 5000 | – | – | – | – | 1110 | – | – | – | – | – | –
7 | CC(=O)OC[C@]12CC[C@H]3[C@@H](C[C@H]4O[C@]45CC=CC(=O)[C@]35C)[C@]1(O)CC[C@@]2(O)[C@@](C)(O)[C@H]1C[C@]2(C)O[C@]2(C)C(=O)O1 | > 2000 | 755 | 1930 | 425 | 2360 | 5630 | 412 | – | 1470 | 177 | – | – | – | – | – | – | – | – | – | –
8 | CC1=C(C)C(=O)O[C@@H]([C@](C)(O)[C@]2(O)CC[C@@]3(O)[C@@H]4C[C@H]5O[C@]56CC=CC(=O)[C@]6(C)[C@H]4CC[C@]23C)C1 [WITHANOLIDE E] | > 10000 | 720 | 556 | – | 2950 | 1520 | 60 | – | – | 70 | – | – | – | – | – | – | – | – | – | –
9 | COc1cccc2c1C(=O)c1c(O)c3c(c(O)c1C2=O)C[C@@](O)(C(=O)CO)C[C@@H]3O[C@H]1C[C@H](N)[C@H](O)[C@H](C)O1 [DOXORUBICIN] | 150 | – | – | 340 | – | – | 110 | 800 | 40 | 20 | – | – | – | 670 | – | – | – | – | – | –
10 | CC(=O)OC[C@]12CC[C@H]3[C@@H](C[C@H]4O[C@]45CCCC(=O)[C@]35C)[C@]1(O)CC[C@@]2(O)[C@@](C)(O)[C@H]1C[C@@H](C)[C@@H](C)C(=O)O1 | > 2000 | > 20000 | 3870 | > 2000 | > 20000 | 1830 | > 2000 | – | > 2000 | > 2000 | – | – | – | – | – | – | – | – | – | –
11 | C[C@H]1C[C@H]([C@](C)(O)[C@]2(O)CC[C@@]3(O)[C@@H]4C[C@H]5O[C@]56CC=CC(=O)[C@]6(C)[C@H]4CC[C@]23C)OC(=O)[C@@H]1C | > 2000 | – | – | – | – | – | 290 | – | – | 210 | – | – | – | – | – | – | – | – | – | –
12 | CC(=O)OC[C@]12CC[C@H]3[C@@H](CC=C4CC=CC(=O)[C@@]43C)[C@]1(O)CC[C@@]2(O)[C@@](C)(O)[C@H]1CC(C)=C(C)C(=O)O1 | > 3000 | 15800 | 19.3 | 130 | 18 | 3920 | 130 | – | – | 70 | – | – | – | – | – | – | – | – | – | –
13 | CC(=O)OC[C@]12CC[C@H]3[C@@H](C[C@H]4O[C@]45CC=CC(=O)[C@]35C)[C@]1(O)CC[C@@]2(O)[C@@](C)(O)[C@H]1C[C@H](C)[C@H](C)C(=O)O1 | > 2000 | > 20000 | > 20000 | 899 | > 20000 | > 20000 | 1050 | – | > 2000 | 1130 | – | – | – | – | – | – | – | – | – | –
14 | CC(=O)OC[C@]12CC[C@H]3[C@@H](CC=C4C=CCC(=O)[C@@]43C)[C@]1(O)CC[C@@]2(O)[C@@](C)(O)[C@H]1CC(C)=C(C)C(=O)O1 | > 3000 | 131 | 909 | 3100 | 262 | 294 | 1100 | – | – | – | – | – | – | – | – | – | – | – | – | –
15 | CC(=O)OC[C@]12CC[C@H]3[C@@H](C[C@H]4O[C@]45CCCC(=O)[C@]35C)[C@]1(O)CC[C@@]2(O)[C@@](C)(O)[C@H]1CC(C)=C(C)C(=O)O1 | – | 10600 | 60 | 1100 | 235 | 9140 | – | – | – | – | – | – | – | > 2000 | – | – | – | – | inactive | inactive

From ChEMBL document CHEMBL5316292 (J Med Chem, 2023)
